# Compound activity as filed in PubChem BioAssay.
# pPAFAH FP inh = pPAFAH (human) enzyme inhibition; Q13093; inhibition, % at 3.39 µM; actives 1.5% (n = 330,000); AID 463082; recombinant pPAFAH, FP-rhodamine probe fluorescence polarization;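 active means inhibition above the mean inhibition across the screen plus 3 SD, cut at about 25% in these data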;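 further: inhibitors block binding of the rhodamine activity-based probe so polarization drops; 0% = enzyme with DMSO and 100% = wells lacking pPAFAH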
# Apaf1 inhib = human Apaf-1 inhibition | reconstituted apoptosome caspase-3 activity, DEVD-Rh110 fluorescence | inhibition, % at 20 µM | actives 0.71% (n = 330,000) | AID 489030; active means inhibition of at least 40% at 20 µM;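 further: plate controls were DMSO wells for no effect and DEVD-CHO caspase inhibitor wells for full effect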
#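 detection = Rh110 fluorescence intensity | test system = biochemical Apaf-1 apoptosome reconstitution | also added = cytochrome c and DEVD-Rh110 substrate | schedule = 30 min plus 50 min, RT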
# PAFAH2 inh = inhibitors of human PAFAH2. inhibition, % at 3.39 µM. recombinant PAFAH2, FP-rhodamine activity probe, fluorescence polarization. AID 492956. actives 0.99% (n = 340,000);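 active means inhibition above the mean over all tested compounds plus 3 SD, cut at about 30% in these data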;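 further: inhibitors block probe labeling of enzyme so polarization drops; 0% = enzyme with DMSO and 100% = wells lacking PAFAH2 protein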
# PAFAH1B2 inh = PAFAH1B2 (human) inhibition. P68402. recombinant PAFAH1B2, FP-rhodamine activity probe, fluorescence polarization. inhibition, % at 3.39 µM. actives 1.2% (n = 340,000);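 active means inhibition above the mean of all tested compounds plus 3 SD, cut at about 24% in these data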;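 further: 0% = enzyme with DMSO and 100% = wells lacking PAFAH1B2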
# Target sequence (P68402 whole entry, looked up): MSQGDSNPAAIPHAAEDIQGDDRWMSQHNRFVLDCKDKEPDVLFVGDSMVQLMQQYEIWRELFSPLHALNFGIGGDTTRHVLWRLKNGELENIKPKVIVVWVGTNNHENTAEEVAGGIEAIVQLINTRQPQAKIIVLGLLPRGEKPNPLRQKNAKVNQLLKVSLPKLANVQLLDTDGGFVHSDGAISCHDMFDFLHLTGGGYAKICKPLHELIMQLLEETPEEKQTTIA
# PAFAH1B3 inh = inhibitors of human PAFAH1B3; actives 0.28% (n = 340,000); inhibition, % at 3.39 µM; AID 492972; recombinant PAFAH1B3, FP-rhodamine probe, fluorescence polarization;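 active means inhibition above the screen-wide average of all tested compounds plus 3 SD, cut at about 25% in these data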;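 further: 0% = enzyme with DMSO only and 100% = wells lacking PAFAH1B3 protein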
# Target sequence (Q15102 whole entry, looked up): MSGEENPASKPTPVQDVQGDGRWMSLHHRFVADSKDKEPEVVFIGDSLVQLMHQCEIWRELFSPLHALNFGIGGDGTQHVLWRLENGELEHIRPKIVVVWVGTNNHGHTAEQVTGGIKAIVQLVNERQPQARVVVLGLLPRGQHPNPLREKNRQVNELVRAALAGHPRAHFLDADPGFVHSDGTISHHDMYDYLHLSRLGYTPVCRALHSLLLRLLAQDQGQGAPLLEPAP
# PAFAH2 FP conf = confirmation of human PAFAH2 inhibitors; shares compounds with PAFAH2 inh; recombinant PAFAH2, FP-rhodamine activity probe, fluorescence polarization; inhibition, % at 3.39 µM; actives 65% (n = 2,300);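 active means mean inhibition over three repeats above a set limit taken from the earlier primary screen, cut at about 30% in these data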;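 further: inhibitor blocks binding of rhodamine activity probe so polarization falls; 0% = enzyme with DMSO and 100% = wells lacking PAFAH2 protein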
# * marks the source's active call; other numbers are inactive results; · = not tested or not shown. Sampled rows, rich in hits. Any-hit rate of the full collection: about 3.1%.
SMILES,pPAFAH FP inh,Apaf1 inhib,PAFAH2 inh,PAFAH1B2 inh,PAFAH1B3 inh,PAFAH2 FP conf
CCOC(=O)c1ccc(CNC(=O)C2CCC(=O)N(CCc3ccccc3)C2)o1 (stereo not drawn),3.1,1.2,6.3,2.0,1.8,·
Cc1cccc(NC(=O)COC(=O)c2ccccc2SCC(=O)N2CCCC2)c1,5.2,0.1,88.4*,0.5,-1.9,73.5*
CCN(CC)S(=O)(=O)c1ccc(O)c(C(=O)OCC(=O)Nc2ccc(OC(F)(F)F)cc2)c1,20.5,21.1,38.1*,-0.6,8.4,28.1
O=C(COC(=O)c1cccs1)Nc1cc(S(=O)(=O)N2CCOCC2)ccc1Cl,1.2,-2.3,53.3*,2.4,-1.9,38.0*
COc1ccccc1C(=O)OCC(=O)NC1CCCC1,4.8,4.4,37.6*,11.4,6.3,21.9
Cc1ccc(C)c(OCCC(=O)Nc2ccc3c(c2)OCO3)c1,3.4,-1.1,-2.8,3.0,2.5,·
CCN(CC)S(=O)(=O)c1cccc(C(=O)OCC(=O)C23CC4CC(CC(C4)C2)C3)c1,5.2,19.3,40.0*,8.1,0.2,25.1
CSCCC(NC(=O)COc1ccccc1)C(=O)N1CCN(c2ccccc2Cl)CC1 (stereo not drawn),-0.6,22.9,-0.4,4.2,0.8,·
O=c1c2cnn(-c3ccccc3)c2nc(-c2ccco2)n1-c1ccccc1,7.5,15.4,-2.3,0.8,3.4,·
Cc1cc(/C=C2/C(=O)N(C)C(=S)N2C)c(C)n1C1CC1,5.4,1.8,-11.1,-3.9,-2.2,·
O=C(ON=C1CCN(c2ccc([N+](=O)[O-])cc2)CC1)c1ccccc1,9.9,4.3,90.0*,5.9,7.1,86.4*
COc1ccc(S(=O)(=O)C(C#N)c2nc3ccccc3nc2N2CCCC(C)C2)cc1 (stereo not drawn),0.9,23.8,30.6*,7.3,6.7,21.2
O=C(COC(=O)c1ccccc1SCC(=O)N1CCCC1)Nc1ccc(OC(F)F)cc1,22.7,7.2,72.6*,4.3,0.2,76.0*
O=C(CCS(=O)(=O)c1ccc(Br)cc1)N1CCN(c2ccccc2)CC1,4.7,5.7,32.5*,4.8,4.1,20.8
CCC(CC)NC(=O)COC(=O)c1ccc(OCC(=O)Nc2ccccc2OC)c(OC)c1,-0.7,2.0,59.7*,-6.4,2.9,63.4*
COc1ccc(-c2cc(C(F)(F)F)nc(SCc3cccc(C(=O)O)c3)n2)cc1,7.6,15.1,-3.0,0.1,-3.9,·
COC(=O)Nc1nc(-c2ccccc2)c(C(=O)c2ccccc2)s1,0.1,9.0,53.1*,16.9,-2.9,50.0*
COc1ccc(/C=C/C(=O)ONC2=NCCCCC2)cc1OC,3.8,3.3,51.2*,1.8,-0.8,44.4*
Cc1c(NC(=O)C(C)OC(=O)c2sc3ccccc3c2Cl)c(=O)n(-c2ccccc2)n1C (stereo not drawn),3.1,7.9,8.8,1.2,5.9,·
COc1ccc(/C=C(\C#N)C(=O)NCCc2ccccc2)cc1OCc1ccccc1,-8.0,22.5,-26.8,2.5,-1.9,·
Cc1nc(N2N=C(c3ccc(Cl)cc3)CC2c2ccco2)sc1C(=O)N(C)C (stereo not drawn),14.4,14.6,13.3,-0.9,5.1,·
Cc1ccc(C)c(/C=C/C(=O)c2ccccc(=O)c2O)c1,20.1,·,11.9,-3.5,5.7,·
Cc1cc(Cl)ccc1NC(=O)CN1C(=O)C(=O)N(C2CCCC2)C1=O,0.0,3.2,7.5,3.0,-3.1,·
O=C(COC(=O)/C=C/c1cccc(Br)c1)NC1CC1,4.1,0.2,31.9*,3.5,-1.4,23.6
COc1ccccc1NC(=O)COC(=O)c1cc2c(s1)CCC2,·,22.8,54.4*,0.6,0.6,38.5*
SMILES,pPAFAH FP inh,Apaf1 inhib,PAFAH2 inh,PAFAH1B2 inh,PAFAH1B3 inh,PAFAH2 FP conf
Cc1ccc(NC(=O)COC(=O)c2ccc3c(c2)OCO3)cc1S(=O)(=O)N1CCCCC1,17.0,16.3,69.0*,-3.2,-0.9,63.0*
CN(c1ccccc1)S(=O)(=O)c1ccc(C(=O)NCc2ccccc2CN2CCCC2)cc1,·,18.7,3.5,-1.5,6.5,·
COc1cccc(NC(=O)COC(=O)c2ccco2)c1,7.3,-0.6,68.4*,-0.5,-1.5,63.1*
CCOc1cc(/C=C2\CCn3c2nc2cc(Cl)ccc2c3=O)ccc1O,19.3,15.1,18.3,5.0,0.1,·
CCN(c1ccccc1)S(=O)(=O)c1ccc(C(=O)N(CCN(C)C)c2nc3c(F)cc(F)cc3s2)cc1,2.0,1.1,·,·,·,·
COc1cccc(/C=C/C(=O)OCC(=O)Nc2cc(C(F)(F)F)ccc2Cl)c1,1.7,13.4,33.0*,-2.9,2.1,23.8
Nc1ccc(S(=O)(=O)Nc2nccs2)cc1N=Nc1ccccc1[N+](=O)[O-],·,·,53.5*,14.1,20.7,37.5*
